In ChEMBL document CHEMBL1123783, “Synthesis and anticonvulsant activity of analogues of 4-amino-N-(1-phenylethyl)benzamide” (J Med Chem, 1987):

Tests used:
Mus musculus [1] = assay: Compound was evaluated for anticonvulsant activity against subcutaneous pentylenetetrazole-induced convulsions after 4 hr; C is inactive at 300 mg/kg.; type: functional, organism-based; parameters: dose 300 mg/kg
Outline: (§1)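 Male Carworth Farms number-one mice were dosed ip in 30% PEG 400, at 30, 100 or 300 mg/kg (sometimes 600 mg/kg). Pentylenetetrazole, 85 mg/kg as a 0.5% solution, was injected subcutaneously in the posterior midline. Protection meant no episode of clonic spasms lasting at least 5 s during a 30-min observation period.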

Mus musculus [2] = assay: Compound was evaluated for toxicity by rotarod assay method after 30 minutes; C is inactive at 300 mg/kg.; type: organism-based; parameters: dose 300 mg/kg; conditions: in vivo, 0.5 h
Outline: (§2)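 Male Carworth Farms number-one mice received test compound intraperitoneally in 30% polyethylene glycol 400 at 30, 100 and 300 mg/kg, with 600 mg/kg in some cases. Neurological deficit was read at 30 min or 4 h after dosing on a 1-in.-diameter knurled plastic rod turning at 6 rpm. Toxicity was scored as failure to stay on the rod for 1 min.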

Mus musculus [3] = assay: Compound was evaluated for anticonvulsant activity against maximal electric shock (MES) induced convulsions after 30 minutes; C is inactive at 300 mg/kg.; type: functional, organism-based; parameters: dose 300 mg/kg
Mus musculus [4] = assay: Compound was evaluated for anticonvulsant activity against subcutaneous pentylenetetrazole-induced convulsions after 30 minutes;C is inactive at 300 mg/kg.; type: functional, organism-based; parameters: dose 300 mg/kg; outline: as §1
Mus musculus [5] = assay: Compound was evaluated for anticonvulsant activity against maximal electric shock (MES) induced convulsions after 4 hr; C is inactive at 300 mg/kg.; type: functional, organism-based; parameters: dose 300 mg/kg
Mus musculus [6] = assay: Compound was evaluated for toxicity by rotarod assay method after 4 hr; C is inactive at 300 mg/kg.; type: organism-based; parameters: dose 300 mg/kg; conditions: in vivo; outline: as §2
Mus musculus [7] = assay: Compound was evaluated for anticonvulsant activity against subcutaneous pentylenetetrazole-induced convulsions after 30 minutes; C indicates no activity at 300 mg/kg.; type: functional, organism-based; parameters: dose 300 mg/kg; outline: as §1
Mus musculus [8] = organism: Mus musculus; assay: Compound was evaluated for anticonvulsant activity against maximal electric shock induced seizures; type: functional
Outline: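 Male Carworth Farms number-one mice received the compound ip in 30% polyethylene glycol 400 before maximal electroshock testing, at several dose levels. The median effective dose (ED50) was obtained by the graphical method.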

Mus musculus [9] = assay: Compound was evaluated for toxicity by rotarod assay method after 30 minutes at a dose of 300 mg/kg; type: organism-based; parameters: dose 300 mg/kg; conditions: in vivo, 0.5 h; outline: as §2
[10] = Compound was evaluated for anticonvulsant activity by rotarod procedure; type: ADME, organism-based; conditions: mouse, in vivo
Outline: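 Male Carworth Farms mice were dosed ip in 30% PEG 400 and then placed on a knurled plastic rod 1 in. in diameter, rotating at 6 rpm. Neurotoxicity was failure to stay on the rod for 1 min. TD50 was derived graphically.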

[11] = Protective index is the ratio of TD50 to ED50; type: ADME; conditions: for selectivity ratio: read-out: Protective index
Outline: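 Protective index was calculated as rotorod TD50 divided by anti-MES ED50. Both were graphical median doses from ip dosing in 30% PEG 400 in male Carworth Farms mice.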

Mus musculus [12] = assay: Compound was evaluated for anticonvulsant activity against maximal electric shock (MES) induced convulsions after 30 minutes at a dose of 100 mg/kg; type: functional
Mus musculus [13] = assay: Compound was evaluated for anticonvulsant activity against subcutaneous pentylenetetrazole-induced convulsions after 4 hr; C indicates no activity at 300 mg/kg.; type: functional, organism-based; parameters: dose 300 mg/kg; outline: as §1
Mus musculus [14] = assay: Compound was evaluated for toxicity by rotarod assay method after 4 hr; C indicates no activity at 300 mg/kg.; type: organism-based; parameters: dose 300 mg/kg; conditions: in vivo; outline: as §2
Mus musculus [15] = assay: Compound was evaluated for anticonvulsant activity against maximal electric shock (MES) induced convulsions after 4 hr; C indicates no activity at 300 mg/kg.; type: functional, organism-based; parameters: dose 300 mg/kg
Mus musculus [16] = assay: Compound was evaluated for anticonvulsant activity against subcutaneous pentylenetetrazole-induced convulsions after 30 minutes at a dose of 300 mg/kg; type: functional; outline: as §1
Mus musculus [17] = assay: Compound was evaluated for anticonvulsant activity against subcutaneous pentylenetetrazole-induced convulsions after 4 hr at a dose of 300 mg/kg; type: functional; outline: as §1
Mus musculus [18] = assay: Compound was evaluated for toxicity by rotarod assay method after 30 minutes; C indicates no activity at 300 mg/kg.; type: organism-based; parameters: dose 300 mg/kg; conditions: in vivo, 0.5 h; outline: as §2
Mus musculus [19] = assay: Compound was evaluated for anticonvulsant activity against maximal electric shock (MES) induced convulsions after 30 minutes at a dose of 300 mg/kg; type: functional
Mus musculus [20] = assay: Compound was evaluated for anticonvulsant activity against maximal electric shock (MES) induced convulsions after 30 minutes; C indicates no activity at 300 mg/kg.; type: functional, organism-based; parameters: dose 300 mg/kg
Mus musculus [21] = assay: Compound was evaluated for anticonvulsant activity against maximal electric shock (MES) induced convulsions after 30 minutes;C is inactive at 300 mg/kg.; type: functional, organism-based; parameters: dose 300 mg/kg
Mus musculus [22] = assay: Compound was evaluated for toxicity by rotarod assay method after 30 minutes at a dose of 100 mg/kg; type: organism-based; parameters: dose 100 mg/kg; conditions: in vivo, 0.5 h; outline: as §2
Mus musculus [23] = assay: Compound was evaluated for anticonvulsant activity against maximal electric shock (MES) induced convulsions after 4 hr; E indicates no activity at 30 mg/kg.; type: functional, organism-based; parameters: dose 30 mg/kg
Mus musculus [24] = assay: Compound was evaluated for anticonvulsant activity against subcutaneous pentylenetetrazole-induced convulsions after 30 minutes; E indicates no activity at 30 mg/kg.; type: functional, organism-based; parameters: dose 30 mg/kg; outline: as §1
Mus musculus [25] = assay: Compound was evaluated for anticonvulsant activity against maximal electric shock (MES) induced convulsions after 30 minutes at a dose of 30 mg/kg; type: functional
Mus musculus [26] = assay: Compound was evaluated for toxicity by rotarod assay method after 4 hr; E indicates no activity at 30 mg/kg.; type: organism-based; parameters: dose 30 mg/kg; conditions: in vivo; outline: as §2
Mus musculus [27] = assay: Compound was evaluated for anticonvulsant activity against subcutaneous pentylenetetrazole-induced convulsions after 4 hr; E indicates no activity at 30 mg/kg.; type: functional, organism-based; parameters: dose 30 mg/kg; outline: as §1
Mus musculus [28] = assay: Compound was evaluated for anticonvulsant activity against maximal electric shock (MES) induced convulsions after 4 hr at a dose of 300 mg/kg; type: functional
Mus musculus [29] = assay: Compound was evaluated for anticonvulsant activity against subcutaneous pentylenetetrazole-induced convulsions after 4 hr at a dose of 100 mg/kg; type: functional; outline: as §1
Mus musculus [30] = assay: Compound was evaluated for anticonvulsant activity against subcutaneous pentylenetetrazole-induced convulsions; type: functional; conditions: sc; outline: as §1

Row | SMILES | Activity (Mus musculus [1]) | Toxicity (Mus musculus [2]) | Activity (Mus musculus [4]) | Activity (Mus musculus [5]) | Toxicity (Mus musculus [6]) | Activity (Mus musculus [7]) | ED50 (Mus musculus [8]) [mg/kg] | TD50 [10] [mg/kg] | selectivity ratio [11] | Activity (Mus musculus [12]) | Activity (Mus musculus [13]) | Toxicity (Mus musculus [14]) | Activity (Mus musculus [15]) | Toxicity (Mus musculus [18]) | also measured
1 | CCOC(=O)Nc1ccc(C(=O)NC(C)c2ccccc2)cc1 (stereo unspecified) | No activity at 300 mg/kg | No activity at 300 mg/kg | No activity at 300 mg/kg | No activity at 300 mg/kg | No activity at 300 mg/kg |  |  |  |  |  |  |  |  |  | Activity (Mus musculus [3]): No activity at 300 mg/kg
2 | CC(NCc1cccc(N)c1)c1ccccc1 (stereo unspecified) |  |  |  |  |  | No activity at 300 mg/kg | 32.4 | 49.7 | 1.53 | 3 | No activity at 300 mg/kg | No activity at 300 mg/kg | No activity at 300 mg/kg |  | Toxicity (Mus musculus [9]): 2
3 | CC(NC(=O)c1ccc(N)cc1)c1ccc(Cl)cc1 (stereo unspecified) |  |  |  |  |  |  |  |  |  |  |  | No activity at 300 mg/kg | No activity at 300 mg/kg | No activity at 300 mg/kg | Activity (Mus musculus [16]): 2; Activity (Mus musculus [17]): 2; Activity (Mus musculus [19]): 2
4 | CCOC(=O)C(=O)Nc1ccc(C(=O)NC(C)c2ccccc2)cc1 (stereo unspecified) |  |  |  |  |  | No activity at 300 mg/kg |  |  |  |  | No activity at 300 mg/kg | No activity at 300 mg/kg | No activity at 300 mg/kg |  | Activity (Mus musculus [20]): No activity at 300 mg/kg; Toxicity (Mus musculus [9]): 2
5 | CC(NC(=O)c1ccc(N(C)C)cc1)c1ccccc1 (stereo unspecified) | No activity at 300 mg/kg | No activity at 300 mg/kg | No activity at 300 mg/kg | No activity at 300 mg/kg | No activity at 300 mg/kg |  |  |  |  |  |  |  |  |  | Activity (Mus musculus [21]): No activity at 300 mg/kg
6 | CC(NC(=O)c1ccc(CN(C)C)cc1)c1ccccc1 (stereo unspecified) |  |  |  |  |  |  | 13 | 34.3 | 2.63 |  |  |  |  |  | Toxicity (Mus musculus [22]): 3; Activity (Mus musculus [23]): No activity at 30 mg/kg; Activity (Mus musculus [24]): No activity at 30 mg/kg; Activity (Mus musculus [25]): 4; Toxicity (Mus musculus [26]): No activity at 30 mg/kg; Activity (Mus musculus [27]): No activity at 30 mg/kg
7 | CNc1ccc(C(=O)NC(C)c2ccccc2)cc1 (stereo unspecified) |  |  |  |  |  |  |  |  |  | 3 |  | No activity at 300 mg/kg |  | No activity at 300 mg/kg | Activity (Mus musculus [28]): 2; Activity (Mus musculus [16]): 2; Activity (Mus musculus [17]): 2
8 | COc1ccc(C(C)NC(=O)c2ccc(N)cc2)cc1 (stereo unspecified) |  |  |  |  |  | No activity at 300 mg/kg |  |  |  |  |  | No activity at 300 mg/kg | No activity at 300 mg/kg | No activity at 300 mg/kg | Activity (Mus musculus [29]): 3; Activity (Mus musculus [20]): No activity at 300 mg/kg
9 | CCCC(NC(=O)c1ccc(N)cc1)c1ccccc1 (stereo unspecified) |  |  |  |  |  | No activity at 300 mg/kg | 93.9 | 378 | 4.03 | 3 | No activity at 300 mg/kg | No activity at 300 mg/kg |  | No activity at 300 mg/kg | Activity (Mus musculus [28]): 2; Protective index [11]: 4.8; ED50 (Mus musculus [30]): 78.8 mg/kg
10 | CN(C)c1ccc(C(=O)NCCc2ccccc2)cc1 | No activity at 300 mg/kg | No activity at 300 mg/kg | No activity at 300 mg/kg | No activity at 300 mg/kg | No activity at 300 mg/kg |  |  |  |  |  |  |  |  |  | Activity (Mus musculus [21]): No activity at 300 mg/kg
